Experimental data published in article PMC2646753 (Biochemistry, 2008).
Residue numbers refer to the chain shown, from its start.

How the values were obtained:
[1] = target: T1, QacR(E57A) (Staphylococcus aureus, UniProt P0A0N4, E57A); assay: Intrinsic tryptophan fluorescence quenching, QacR; format: binding
T1 sequence (P0A0N4 1-188 E57A): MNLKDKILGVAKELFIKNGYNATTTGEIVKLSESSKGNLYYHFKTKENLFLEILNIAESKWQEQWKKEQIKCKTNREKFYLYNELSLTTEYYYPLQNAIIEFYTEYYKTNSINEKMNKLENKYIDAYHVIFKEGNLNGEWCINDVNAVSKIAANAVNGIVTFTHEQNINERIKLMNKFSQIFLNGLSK

[2] = target: T2, QacR(E57Q) (Staphylococcus aureus, UniProt P0A0N4, E57Q); assay: Intrinsic tryptophan fluorescence quenching, QacR; format: binding
T2 sequence (P0A0N4 1-188 E57Q): T1 sequence (P0A0N4 1-188 E57A) with A57Q

[3] = target: T3, QacR(E57Q/E58Q) (Staphylococcus aureus, UniProt P0A0N4, E57Q/E58Q); assay: Intrinsic tryptophan fluorescence quenching, QacR; format: binding
T3 sequence (P0A0N4 1-188 E57Q/E58Q): T1 sequence (P0A0N4 1-188 E57A) with A57Q, E58Q

[4] = target: T4, wt QacR (Staphylococcus aureus, UniProt P0A0N4); assay: Isothermal titration calorimetry, wt QacR; format: binding
T4 sequence (P0A0N4 1-188): T1 sequence (P0A0N4 1-188 E57A) with A57E

[5] = target: T2, QacR(E57Q); assay: Isothermal titration calorimetry, QacR; format: binding
[6] = target: T5, QacR(E58Q) (Staphylococcus aureus, UniProt P0A0N4, E58Q); assay: Isothermal titration calorimetry, QacR; format: binding
T5 sequence (P0A0N4 1-188 E58Q): T1 sequence (P0A0N4 1-188 E57A) with A57E, E58Q

[7] = target: T3, QacR(E57Q/E58Q); assay: Isothermal titration calorimetry, QacR; format: binding
[8] = test system: mutant QacR proteins; assay: Intrinsic tryptophan fluorescence quenching, mutant QacR proteins compared to wt; format: binding, Staphylococcus aureus; details: all mutant QacR proteins of Table 2 vs wt QacR
Summary of the method: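 C-terminally His6-tagged QacR variants were expressed in E. coli DH5α, Ni2+-NTA purified, and dialysed into 1 M NaCl, 20 mM Tris-HCl, 5% glycerol, pH 7.5. Kd was derived from quenching of intrinsic tryptophan fluorescence intensity on ligand titration. Ligands came from 2.5 mM stocks in water, diluted in 100 mM NaCl, 15 mM Tris-HCl, 2.5% glycerol, pH 7.5. Each Kd is the mean of three independent experiments.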

SMILES	Kd [1] [nM]	Kd [2] [nM]	Kd [3] [nM]	increase in binding affinity compared to wt QacR ([3]; QacR(E57Q/E58Q) vs wt QacR) [fold]	Kd [4] [nM]	Kd [5] [nM]	Kd [6] [nM]	Kd [7] [nM]	decrease in binding affinity compared to wt QacR ([7]; QacR(E57Q/E58Q) vs wt QacR, ITC) [fold]	change in binding affinity of mutant QacR proteins compared to wt QacR [8] [fold]
COc1ccc2cc3[n+](cc2c1OC)CCc1cc2c(cc1-3)OCO2 [Be, berberine]	1880 ± 230	1390 ± 150	320 ± 150	9						
Cc1cc(N)c2ccccc2[n+]1CCCCCCCCCC[n+]1c(C)cc(N)c2ccccc21 [Dq, dequalinium]					1300 ± 300	1950 ± 180	2400 ± 200	5200 ± 3800	4	
CN(C)c1ccc(C(=C2C=CC(=[N+](C)C)C=C2)c2ccccc2)cc1 [MG, malachite green]	2980 ± 230	1770 ± 170	1990 ± 80							≤ 2.4
